Data from ChEMBL document CHEMBL3627671, “Novel derivatives of nitro-substituted salicylic acids: Synthesis, antimicrobial activity and cytotoxicity” (Bioorg Med Chem, 2015).

Legend:
Type in all cases: functional
Lichtheimia corymbifera [1] = assay: Antifungal activity against Absidia corymbifera 272 after 24 hrs by microdilution broth method; conditions: Lichtheimia corymbifera, 272, 24 h
Method in brief: (§1)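 CLSI M27-A3 broth microdilution in RPMI 1640 with glutamine, buffered to pH 7.0 with MOPS; DMSO diluent. Yeast inoculum 5 × 10^3 ± 0.2 CFU/mL. Moulds grown on Sabouraud agar 3–10 days before spore harvest, final inoculum 0.5-5 × 10^4 CFU/mL, checked in a Bürker chamber. Incubated dark, humid, 35 °C, read at 24 and 48 h visually and at 540 nm. MIC taken as ≥80% (yeasts) or ≥50% (filamentous) growth reduction versus control.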

[2] = system: Staphylococcus epidermidis; assay: Antibacterial activity against Staphylococcus epidermidis H 6966/08 after 48 hrs by microdilution broth method; conditions: H 6966/08, 48 h
Method in brief: (§2)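 Mueller-Hinton broth microdilution (modified M07-A07), pH 7.4 (±0.2). Compounds dissolved in DMSO, tested at final 500 to 0.49 µmol/L. Inoculum in sterile water matched to 0.5 McFarland. Incubated in the dark, humid atmosphere, 35 °C, read at 24 and 48 h visually and at 540 nm. MIC taken as ≥95% growth reduction (IC95) versus control.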

Trichosporon asahii [3] = assay: Antifungal activity against Trichosporon asahii 1188 after 48 hrs by microdilution broth method; conditions: Trichosporon asahii, 1188, 48 h; method in brief: as §1
Enterococcus sp. [4] = assay: Antibacterial activity against Enterococcus sp. J 14365/08 after 48 hrs by microdilution broth method; conditions: J 14365/08, 48 h; method in brief: as §2
Mycobacterium avium [5] = assay: Antimycobacterial activity against Mycobacterium avium 330/80 after 14 days; conditions: 330/80, 336 h
Candida tropicalis [6] = assay: Antifungal activity against Candida tropicalis 156 after 48 hrs by microdilution broth method; conditions: Candida tropicalis, 156, 48 h; method in brief: as §1
Klebsiella pneumoniae [7] = assay: Antibacterial activity against Klebsiella pneumoniae D 11750/08 after 48 hrs by microdilution broth method; conditions: D 11750/08, 48 h; method in brief: as §2
Staphylococcus aureus [8] = assay: Antibacterial activity against Staphylococcus aureus CCM 4516/08 after 48 hrs by microdilution broth method; conditions: CCM 4516/08, 48 h
Candida tropicalis [9] = assay: Antifungal activity against Candida tropicalis 156 after 24 hrs by microdilution broth method; conditions: Candida tropicalis, 156, 24 h; method in brief: as §1
Trichosporon asahii [10] = assay: Antifungal activity against Trichosporon asahii 1188 after 24 hrs by microdilution broth method; conditions: Trichosporon asahii, 1188, 24 h; method in brief: as §1
Nakaseomyces glabratus [11] = assay: Antifungal activity against Candida glabrata 20/I after 24 hrs by microdilution broth method; method in brief: as §1
Klebsiella pneumoniae [12] = assay: Antibacterial activity against ESBL-positive Klebsiella pneumoniae J 14368/08 after 24 hrs by microdilution broth method; conditions: J 14368/08, 24 h; method in brief: as §2
[13] = system: Trichophyton mentagrophytes; assay: Antifungal activity against Trichophyton mentagrophytes 445 after 24 hrs by microdilution broth method; conditions: Trichophyton mentagrophytes, 445, 24 h
Staphylococcus aureus [14] = assay: Antibacterial activity against methicillin-resistant Staphylococcus aureus H 5996/08 after 48 hrs by microdilution broth method; conditions: H 5996/08, 48 h
Aspergillus fumigatus [15] = assay: Antifungal activity against Aspergillus fumigatus 231 after 48 hrs by microdilution broth method; conditions: Aspergillus fumigatus, 231, 48 h; method in brief: as §1
Lichtheimia corymbifera [16] = assay: Antifungal activity against Absidia corymbifera 272 after 48 hrs by microdilution broth method; conditions: Lichtheimia corymbifera, 272, 48 h; method in brief: as §1
[17] = system: Mycobacterium tuberculosis; assay: Antimycobacterial activity against Mycobacterium tuberculosis H37Rv 331/88 after 21 days; conditions: H37Rv 331/88, 504 h
Klebsiella pneumoniae [18] = assay: Antibacterial activity against Klebsiella pneumoniae D 11750/08 after 24 hrs by microdilution broth method; conditions: D 11750/08, 24 h; method in brief: as §2
Mycobacterium kansasii [19] = assay: Antimycobacterial activity against Mycobacterium kansasii 235/80 after 21 days; conditions: 235/80, 504 h
Method in brief: (§3)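 Šula's semisynthetic medium micromethod at 37 °C, read after 7, 14 and 21 days. The 1.0 McFarland suspension was diluted 10^-4. MIC determined. 6509/96 is a clinical isolate.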

Mycobacterium avium [20] = assay: Antimycobacterial activity against Mycobacterium avium 330/80 after 21 days; conditions: 330/80, 504 h
Nakaseomyces glabratus [21] = assay: Antifungal activity against Candida glabrata 20/I after 48 hrs by microdilution broth method; method in brief: as §1
[22] = system: Mycobacterium tuberculosis; assay: Antimycobacterial activity against Mycobacterium tuberculosis H37Rv 331/88 after 14 days; conditions: H37Rv 331/88, 336 h
Mycobacterium kansasii [23] = assay: Antimycobacterial activity against Mycobacterium kansasii 6509/96 after 14 days; conditions: 6509/96, 336 h; method in brief: as §3
Mycobacterium kansasii [24] = assay: Antimycobacterial activity against Mycobacterium kansasii 6509/96 after 7 days; conditions: 6509/96, 168 h; method in brief: as §3
Aspergillus fumigatus [25] = assay: Antifungal activity against Aspergillus fumigatus 231 after 24 hrs by microdilution broth method; conditions: Aspergillus fumigatus, 231, 24 h; method in brief: as §1
Escherichia coli [26] = assay: Antibacterial activity against Escherichia coli CCM4517 after 24 hrs by microdilution broth method; conditions: CCM4517, 24 h; method in brief: as §2
Enterococcus sp. [27] = assay: Antibacterial activity against Enterococcus sp. J 14365/08 after 24 hrs by microdilution broth method; conditions: J 14365/08, 24 h; method in brief: as §2
Klebsiella pneumoniae [28] = assay: Antibacterial activity against ESBL-positive Klebsiella pneumoniae J 14368/08 after 48 hrs by microdilution broth method; conditions: J 14368/08, 48 h; method in brief: as §2
Mycobacterium kansasii [29] = assay: Antimycobacterial activity against Mycobacterium kansasii 235/80 after 7 days; conditions: 235/80, 168 h; method in brief: as §3
[30] = system: Staphylococcus epidermidis; assay: Antibacterial activity against Staphylococcus epidermidis H 6966/08 after 24 hrs by microdilution broth method; conditions: H 6966/08, 24 h; method in brief: as §2
Staphylococcus aureus [31] = assay: Antibacterial activity against methicillin-resistant Staphylococcus aureus H 5996/08 after 24 hrs by microdilution broth method; conditions: H 5996/08, 24 h
Pichia kudriavzevii [32] = assay: Antifungal activity against Candida krusei E28 after 48 hrs by microdilution broth method; conditions: E28, 48 h; method in brief: as §1
Pseudomonas aeruginosa [33] = assay: Antibacterial activity against Pseudomonas aeruginosa CCM 1961 after 48 hrs by microdilution broth method; conditions: CCM 1961, 48 h; method in brief: as §2
Candida albicans [34] = assay: Antifungal activity against Candida albicans ATCC 44859 after 48 hrs by microdilution broth method; conditions: ATCC 44859, 48 h; method in brief: as §1
Pseudomonas aeruginosa [35] = assay: Antibacterial activity against Pseudomonas aeruginosa CCM 1961 after 24 hrs by microdilution broth method; conditions: CCM 1961, 24 h; method in brief: as §2
Mycobacterium kansasii [36] = assay: Antimycobacterial activity against Mycobacterium kansasii 6509/96 after 21 days; conditions: 6509/96, 504 h; method in brief: as §3
Escherichia coli [37] = assay: Antibacterial activity against Escherichia coli CCM4517 after 48 hrs by microdilution broth method; conditions: CCM4517, 48 h; method in brief: as §2
Staphylococcus aureus [38] = assay: Antibacterial activity against Staphylococcus aureus CCM 4516/08 after 24 hrs by microdilution broth method; conditions: CCM 4516/08, 24 h
Candida albicans [39] = assay: Antifungal activity against Candida albicans ATCC 44859 after 24 hrs by microdilution broth method; conditions: ATCC 44859, 24 h; method in brief: as §1
[40] = system: Trichophyton mentagrophytes; assay: Antifungal activity against Trichophyton mentagrophytes 445 after 48 hrs by microdilution broth method; conditions: Trichophyton mentagrophytes, 445, 48 h
Pichia kudriavzevii [41] = assay: Antifungal activity against Candida krusei E28 after 24 hrs by microdilution broth method; conditions: E28, 24 h; method in brief: as §1
Mycobacterium kansasii [42] = assay: Antimycobacterial activity against Mycobacterium kansasii 235/80 after 14 days; conditions: 235/80, 336 h; method in brief: as §3

Measured: MIC

O=C(Nc1cccc([N+](=O)[O-])c1)c1cc([N+](=O)[O-])ccc1O
> 500 µM: Enterococcus sp. [4] | Klebsiella pneumoniae [7] | Klebsiella pneumoniae [12] | Klebsiella pneumoniae [18] | Escherichia coli [26] | Enterococcus sp. [27] | Klebsiella pneumoniae [28] | Pseudomonas aeruginosa [33] | Pseudomonas aeruginosa [35] | Escherichia coli [37]
62.5 µM: [17] | [22] | Mycobacterium kansasii [24] | Mycobacterium kansasii [42]
500 µM: [2] | Staphylococcus aureus [8] | Staphylococcus aureus [14] | [30] | Staphylococcus aureus [31] | Staphylococcus aureus [38]
125 µM: Mycobacterium avium [5] | Mycobacterium kansasii [19] | Mycobacterium avium [20] | Mycobacterium kansasii [23] | Mycobacterium kansasii [36]
16 µM: Mycobacterium kansasii [29]
> 250 µM: all other assays above

O=C(Nc1ccc([N+](=O)[O-])cc1)c1cc([N+](=O)[O-])ccc1O
62.5 µM: [22] | Mycobacterium kansasii [24] | Mycobacterium kansasii [42]
250 µM: Mycobacterium avium [5] | Staphylococcus aureus [8] | Staphylococcus aureus [14] | Mycobacterium avium [20] | Staphylococcus aureus [31] | Staphylococcus aureus [38]
16 µM: Mycobacterium kansasii [29]
125 µM: [17] | Mycobacterium kansasii [19] | Mycobacterium kansasii [23] | Mycobacterium kansasii [36]
500 µM: [2] | [30]
> 500 µM: all other assays above

O=C(Nc1cccc(I)c1)c1cccc([N+](=O)[O-])c1O
500 µM: Mycobacterium avium [5] | Mycobacterium avium [20]
62.5 µM: [17] | [22] | Mycobacterium kansasii [29]
125 µM: Mycobacterium kansasii [19] | Mycobacterium kansasii [23] | Mycobacterium kansasii [24] | Mycobacterium kansasii [36] | Mycobacterium kansasii [42]
